Laboratory results reported in ChEMBL document CHEMBL1938331, “Discovery of novel and potent CRTH2 antagonists” (Bioorg Med Chem Lett, 2012).
pIC50: −log10 of the molar value.

How the values were obtained:
[1] = molecular target: T1, Chemoattractant receptor-homologous molecule expressed on Th2 cells (Cavia porcellus, UniProt Q56D28); experiment: Displacement of [3H]PGD2 from guinea pig CRTH2 receptor expressed in HEK293 cells after 2 hrs by scintillation counting; type: cell-based
T1 sequence (Q56D28 whole entry): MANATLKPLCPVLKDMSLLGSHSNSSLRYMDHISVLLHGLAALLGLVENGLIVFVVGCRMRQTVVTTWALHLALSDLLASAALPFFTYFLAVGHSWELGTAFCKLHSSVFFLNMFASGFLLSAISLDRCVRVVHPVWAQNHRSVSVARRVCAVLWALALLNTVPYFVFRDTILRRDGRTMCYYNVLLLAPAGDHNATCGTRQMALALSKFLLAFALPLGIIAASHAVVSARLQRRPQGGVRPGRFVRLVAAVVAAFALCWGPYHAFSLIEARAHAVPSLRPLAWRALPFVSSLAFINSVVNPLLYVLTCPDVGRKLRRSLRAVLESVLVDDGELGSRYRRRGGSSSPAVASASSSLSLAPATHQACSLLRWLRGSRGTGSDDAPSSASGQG
In short: (§1)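 Disrupted HEK293 cells stably transfected with human or guinea pig CRTH2 (10 µg protein/well human; 20 µg protein/well guinea pig) in 10 mM BES, 1 mM EDTA, 10 mM MnCl2, pH 7.0, incubated with [3H]PGD2 and rising compound levels 2 h at 4 °C; filtered, scintillation counted; nonspecific binding with 10 µM DK-PGD2; IC50 for 50% binding loss; mean of ≥2 experiments.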

[2] = molecular target: T2, Prostaglandin D2 receptor (Homo sapiens, UniProt Q13258); experiment: Displacement of [3H]PGD2 from human DP1 receptor expressed in HEK293 cells after 2 hrs by scintillation counting; type: cell-based
T2 sequence (Q13258 whole entry): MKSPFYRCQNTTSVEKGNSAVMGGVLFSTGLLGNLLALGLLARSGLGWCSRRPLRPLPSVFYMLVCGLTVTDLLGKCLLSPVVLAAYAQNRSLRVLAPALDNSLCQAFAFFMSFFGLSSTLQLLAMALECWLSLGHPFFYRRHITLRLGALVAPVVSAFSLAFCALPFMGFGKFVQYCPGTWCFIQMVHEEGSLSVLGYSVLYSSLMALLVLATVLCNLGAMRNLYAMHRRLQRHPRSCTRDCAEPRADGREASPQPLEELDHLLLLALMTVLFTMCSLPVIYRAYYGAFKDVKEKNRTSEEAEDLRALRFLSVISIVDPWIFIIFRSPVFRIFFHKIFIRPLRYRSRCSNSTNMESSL
In short: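 Disrupted HEK293 cells stably expressing human DP1 (10 µg protein/well) in 10 mM BES, 1 mM EDTA, 10 mM MnCl2, pH 7.0, incubated with [3H]PGD2 and increasing compound concentrations 2 h at 4 °C; glass-filter harvest and scintillation counting of retained radioactivity.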

[3] = Cmax in Hartley guinea pig at 10 mg/kg, po; type: ADME, organism-based, Cavia porcellus; set-up: dose 10 mg/kg, route oral; details: in vivo
In short: (§2)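 Guinea pigs fasted overnight, given 10 mg/kg orally as a 10 mg/mL suspension in 0.5% methylcellulose in water; plasma Cmax and AUC determined.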

[4] = AUC in Hartley guinea pig at 10 mg/kg, po; type: ADME, organism-based, Cavia porcellus; set-up: dose 10 mg/kg, route oral; details: plasma; in short: as §2
[5] = Clearance in guinea pig liver microsomes; type: ADME, Cavia porcellus, Microsome; details: read-out: CLH
[6] = molecular target: T3, Prostaglandin D2 receptor 2 (Homo sapiens, UniProt Q9Y5Y4); experiment: Displacement of [3H]PGD2 from human CRTH2 receptor expressed in HEK293 cells after 2 hrs by scintillation counting; type: cell-based; in short: as §1
T3 sequence (Q9Y5Y4 whole entry): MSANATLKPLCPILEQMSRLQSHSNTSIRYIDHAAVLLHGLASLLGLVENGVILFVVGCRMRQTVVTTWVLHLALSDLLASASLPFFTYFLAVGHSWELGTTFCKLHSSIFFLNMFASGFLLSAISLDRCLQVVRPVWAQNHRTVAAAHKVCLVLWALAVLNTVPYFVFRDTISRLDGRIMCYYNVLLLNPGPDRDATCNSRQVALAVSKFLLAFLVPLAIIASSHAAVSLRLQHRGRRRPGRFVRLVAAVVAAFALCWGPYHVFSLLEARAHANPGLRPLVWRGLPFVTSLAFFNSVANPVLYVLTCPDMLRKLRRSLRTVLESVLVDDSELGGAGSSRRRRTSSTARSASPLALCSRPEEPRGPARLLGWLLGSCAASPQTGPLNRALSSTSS

Row | Structure (SMILES) | pIC50 [1] | pIC50 [2] | Cmax [3] [ng/mL] | AUC [4] [ng·h/mL] | CLint scaled [5] [mL/min/kg] | pIC50 [6]
1 | O=C(O)COc1cccc(CCCn2cc(C(c3ccccc3)c3ccccc3)ccc2=O)c1 | 6.59 | < 6.00 | 840 | 5950 | 120 | 
2 | O=C(O)COc1cccc(CCCn2nc(C(c3ccccc3)c3ccccc3)ccc2=O)c1 | 6.83 |  | 730 | 2400 |  | 7.74
3 | O=C(O)COc1cccc(CCCn2cc(C(c3ccc(F)cc3)c3ccc(F)cc3)ccc2=O)c1 | 6.44 |  |  |  |  | 7.96
4 | O=C(O)COc1cccc(CCCn2cc(C(c3ccc(Cl)cc3)c3ccc(Cl)cc3)ccc2=O)c1 | < 6.00 |  |  |  |  | 8.04
5 | Cc1ccc(C(c2ccc(C)cc2)c2ccc(=O)n(CCCc3cccc(OCC(=O)O)c3)c2)cc1 | 6.11 |  |  |  |  | 8.21
6 | COc1ccc(C(c2ccc(OC)cc2)c2ccc(=O)n(CCCc3cccc(OCC(=O)O)c3)c2)cc1 | 6.68 |  |  |  |  | 8.24
7 | O=C(O)COc1cccc(OCCn2cc(C(c3ccccc3)c3ccccc3)ccc2=O)c1 | 6.10 |  |  |  |  | 7.00
8 | CC(Oc1cccc(CCCn2cc(C(c3ccccc3)c3ccccc3)ccc2=O)c1)C(=O)O (stereo not given) | 6.89 |  |  |  |  | 7.77
9 | CCC(Oc1cccc(CCCn2cc(C(c3ccccc3)c3ccccc3)ccc2=O)c1)C(=O)O (stereo not given) | 6.00 |  |  |  |  | 6.30
10 | CC(C)(Oc1cccc(CCCn2cc(C(c3ccccc3)c3ccccc3)ccc2=O)c1)C(=O)O | < 6.00 |  |  |  |  | 
11 | O=C(O)CCCOc1cccc(CCCn2cc(C(c3ccccc3)c3ccccc3)ccc2=O)c1 | 7.00 |  | 500 | 1020 |  | 7.96
12 | O=C(O)CCCOc1cccc(CCCn2nc(C(c3ccccc3)c3ccccc3)ccc2=O)c1 | 7.28 | 5.28 | 2860 | 4850 |  | 7.89
13 | O=C(O)COc1cccc(CCCN(CCC(c2ccccc2)c2ccccc2)C(=O)c2ccccc2)c1 | 7.74 |  |  |  |  | 8.01
14 | COc1ccc(C(=O)N(CCCc2cccc(OCC(=O)O)c2)CCC(c2ccccc2)c2ccccc2)cc1 | 7.77 |  | 40 | 270 | 766 | 8.26
